From ChEMBL document CHEMBL1154129, “Cytotoxic polyketides from a marine-derived fungus Aspergillus glaucus” (J Nat Prod, 2008)
The source made the active and inactive calls. No cut-off for these calls is given here.

Experiments:
Assay type in all cases: functional, cell-based
[1] = system: HL-60; assay: Cytotoxicity against human HL60 cells after 72 hrs by MTT assay; details: HL-60, 72 h
Outline: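 HL60 grown in RPMI-1640 with 10% FBS at 37 °C, 5% CO2. Seeded at 5 × 10^4 cells/mL, allowed 24 h, then given compounds in MeOH (2 µL per well) at several concentrations for 72 h. MTT (5 mg/mL stock) added for 4 h, formazan dissolved in DMSO, absorbance read at 540 nm. IC50 taken from the linear portion of log dose–response curves.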

[2] = system: A549; assay: Cytotoxicity against human A549 cells after 24 hrs by SRB assay; details: A549, 24 h
Outline: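 A-549 cells plated at 2 × 10^5 cells/mL, then compounds added in MeOH (2 µL per well) at several concentrations for 24 h. Cells fixed with 12% trichloroacetic acid, stained with 0.4% SRB, absorbance read at 515 nm. IC50 taken from the linear portion of log dose–response curves.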

[3] = system: HL-60; assay: Cytotoxicity against human HL60 cells at 100 uM after 72 hrs by MTT assay
[4] = system: A549; assay: Cytotoxicity against human A549 cells at 100 uM after 24 hrs by SRB assay

SMILES | IC50 [1] | IC50 [2] | Activity [3] | Activity [4]
COc1cc(O)c2c(c1)[C@@H]([C@H]1c3cc(C)cc(O)c3C(=O)c3c(O)cc(O)cc31)c1cc(C)cc(O)c1C2=O (relative stereo) | 7.8 µM | 9.2 µM |  | 
COc1cc(O)cc2c1C(=O)c1c(O)cc(C)c3oc(=O)c(C(=O)c4c(C)cc(O)cc4O)c-2c13 [ASPERGIOLIDE B] | 0.51 µM | 0.24 µM |  | 
COc1cc(O)c2c(c1)[C@H]([C@H]1c3cc(C)cc(O)c3C(=O)c3c(O)cc(O)cc31)c1cc(C)cc(O)c1C2=O (relative stereo) | 44 µM | 14.2 µM |  | 
COc1cc(O)cc2c1C(=O)c1c(cc(C)c(C(=O)OC[C@H](O)CO)c1O)C2=O |  |  | inactive | inactive
COc1cc(O[C@H]2O[C@H](CO)[C@@H](O)[C@H]2O)cc2cccc(O)c12 |  |  | inactive | inactive
COc1cc(O[C@H]2O[C@H](CO)[C@@H](O)[C@H]2O)cc2cc(C)cc(O)c12 |  |  | inactive | inactive
COc1cc(O)cc2cc3c(c(O)c12)C(=O)C[C@@H](C)[C@@H]3O |  |  | inactive | inactive
COc1cc(O[C@H]2O[C@H](CO)[C@@H](O)[C@H]2O)cc2cc(C)c(C(C)=O)c(O)c12 |  |  | inactive | inactive
